GAA850 FXN act – increases GAA850 frataxin promoter reporter activity; AID 540364; activation, % at 6 µM; HEK293 lucGAA850 FXN promoter luciferase reporter, 24 h; percent of 10 µM SAHA response; actives 0.56% (n = 360,000);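 active = activation above the average of all compounds screened plus 3 SD, cutoff fixed separately per campaign, cut at about 7.5% in these data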;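 also: 0% = DMSO wells and 100% = 10 µM SAHA wells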
NR2E3 ag-1 – agonists of human nuclear receptor NR2E3; GST-NR2E3/biotin-RetCOR TR-FRET, 1536-well; inhibition of corepressor binding, % at 4.78 µM; actives 0.12% (n = 320,000);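 active = percent inhibition above the cutoff of mean plus 3 SD of all tested compounds, set per screening campaign, cut at about 20% in these data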;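 also: 0% = DMSO wells and 100% = biotin wells as full block of FRET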
Target sequence (Q9Y5X4 whole entry, looked up): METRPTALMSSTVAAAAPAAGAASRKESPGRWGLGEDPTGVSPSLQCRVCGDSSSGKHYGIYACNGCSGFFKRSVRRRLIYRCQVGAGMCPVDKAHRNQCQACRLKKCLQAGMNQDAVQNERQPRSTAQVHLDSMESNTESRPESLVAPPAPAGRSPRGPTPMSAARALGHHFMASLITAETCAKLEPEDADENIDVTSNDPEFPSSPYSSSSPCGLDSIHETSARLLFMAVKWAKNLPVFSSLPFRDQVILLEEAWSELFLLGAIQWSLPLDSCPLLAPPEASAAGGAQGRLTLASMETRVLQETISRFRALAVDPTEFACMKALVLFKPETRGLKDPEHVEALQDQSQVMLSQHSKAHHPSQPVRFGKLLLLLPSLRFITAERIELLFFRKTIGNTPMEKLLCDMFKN
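System: GST-NR2E3 and biotin-RetCOR proteins; probe or stimulus: 7 nM biotin-RetCOR; doses: compound at 4.8 µM, single dose; schedule: Compound–protein incubation for 5 h at 4 °C; detection: time-resolved FRET; read-out: percent inhibition; controls: biotin wells as high control, 0.6% DMSO wells as low control; format: 1536-well plates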
T cell HTS – T cell immune modulators affecting CD8 T cell-vesicle binding; 2C CD8+ T cell-vesicle binding, flow cytometry; active compounds read low; actives 0.068% (n = 330,000); AID 2052; response (vesicle binding), % at 7 µM;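 active = response, share of CD8 T cells binding vesicles, and their 90th percentile fluorescence all below set limits, cut at about 80% in these data, passing the limit was not always enough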;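 also: values below 100% mean blocked vesicle binding to the CD8+ T cells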
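incubation = binding step 1.5 h, 37 °C, antibody labelling 20 min, ice | test system = 2C mouse CD8+ T cells | read-out basis = percent CD8+ FL2 mean versus row control | controls = Peptide-free naked vesicles (low) and QL9 vesicles with 0.7% DMSO vehicle (high) | detection = flow cytometry of vesicle-bound cells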
Myeloid diff MLP – compounds promoting myeloid differentiation | ER-HoxA9 myeloid progenitors, lysozyme-GFP differentiation, flow cytometry | actives 1% (n = 360,000) | calls only at 10 µM | AID 624256;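 active = normalized GFP-positive differentiation at or above the plate's own cutoff, the solvent-only control mean plus 3 SD; inconclusive = no clear call, values can overlap the other calls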;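 also: cells exposed to compound for four days before flow analysis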
NR2E3 ag-2 – human photoreceptor-specific nuclear receptor agonism; Q9Y5X4; CHO-S Gal4-NCOR/VP16-NR2E3 two-hybrid, luciferase; inhibition of corepressor binding, % at 3.98 µM; actives 0.35% (n = 360,000); AID 602229;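 active = inhibition above the mean of all tested compounds plus 3 SD, cut at about 70% in these data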;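 also: 0% = DMSO with NR2E3 transfected cells and 100% = cells lacking NR2E3 construct; higher means lower luciferase signal from less NR2E3 corepressor binding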
NR2E3 ag conf – NR2E3 agonism confirmed in two-hybrid assay. shares compounds with NR2E3 ag-2. CHO-S mammalian two-hybrid NR2E3-NCOR, luciferase luminescence. inhibition, % at 3.98 µM. actives 51% (n = 2,300). AID 624378;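 active = average inhibition above a cutoff equal to the mean inhibition of all tested compounds plus one SD, cut at about 70% in these data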;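 also: 0% = DMSO in NR2E3 cells and 100% = DMSO in cells lacking NR2E3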
GAL4-VP16 luc – counter-screen for NR2E3 agonists: GAL4-VP16 reporter inhibitors; shares compounds with NR2E3 ag-2; CHO-S GAL4-VP16 luciferase reporter, luminescence; inhibition, % at 3.98 µM; actives 29% (n = 2,300); AID 624379;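 active = mean inhibition above a cutoff equal to the average over all tested compounds plus one standard deviation, cut at about 70% in these data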;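 also: luciferase from a UAS reporter driven by GAL4-VP16 transactivation; 0% = DMSO with VP16-transfected cells and 100% = DMSO with cells lacking VP16; higher means less reporter light so more repression of VP16 activity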
* hit, by the source's call. Most compounds without a hit are left out; they make up all but 2% or so of the library.

Results for CC1CCC(NC(=O)CN2CCN(S(=O)(=O)c3ccc(Br)s3)CC2)CC1 (configuration not stated) ?
GAA850 FXN act: -6; Myeloid diff MLP: inactive; NR2E3 ag-2: 14

How did COc1cc2c(cc1OC)C(c1cccs1)N(C(=O)c1cccc(S(=O)(=O)N(C)C)c1)CC2 (configuration not stated) do in these assays?
GAA850 FXN act: -1; NR2E3 ag-1: 0; T cell HTS: 237; Myeloid diff MLP: inactive; NR2E3 ag-2: -2

How did O=C(NCc1ccccc1Cl)c1cc(C(=O)C2CC2)c[nH]1 do in these assays?
GAA850 FXN act: 1; NR2E3 ag-1: 1; T cell HTS: 276; Myeloid diff MLP: inactive; NR2E3 ag-2: 51; NR2E3 ag conf: 41; GAL4-VP16 luc: 27

Results for COCCNC(=S)N/N=C(\C)c1ccccc1O ?
GAA850 FXN act: 0; NR2E3 ag-1: 0; T cell HTS: 500; Myeloid diff MLP: inactive; NR2E3 ag-2: 66; NR2E3 ag conf: -73; GAL4-VP16 luc: -50

What do the screens show for `O=C(Nc1ccccc1)Nc1cc(OCC(F)(F)F)cc(OCC(F)(F)F)c1`?
GAA850 FXN act: -11; Myeloid diff MLP: inactive; NR2E3 ag-2: 64; NR2E3 ag conf: 31; GAL4-VP16 luc: 40

What do the screens show for `Cc1cc(/C=N/n2cnnc2)c(C)n1-c1ccc(Cl)cc1`?
GAA850 FXN act: 5; NR2E3 ag-1: 3; T cell HTS: 355; Myeloid diff MLP: inactive; NR2E3 ag-2: 1

What do the screens show for `COc1cc2c3c(c1OC)C(=O)CC3CCCC2` (configuration not stated)?
Myeloid diff MLP: inactive; NR2E3 ag-2: -5

How did Cn1c(=O)n(C)c2cc(NS(=O)(=O)c3ccc4c(c3)CCCC4)ccc21 do in these assays?
GAA850 FXN act: 1; NR2E3 ag-1: 1; T cell HTS: 345; Myeloid diff MLP: inactive; NR2E3 ag-2: 66; NR2E3 ag conf: 85*; GAL4-VP16 luc: 68

What do the screens show for `Cn1cc(Br)c(C(=O)N/N=C/c2cc3c(cc2Cl)OCO3)n1`?
GAA850 FXN act: 5; Myeloid diff MLP: inactive; NR2E3 ag-2: -45

What do the screens show for `O=C(Nc1ccc2c(c1)CCCN2C(=O)c1cccs1)c1cccc(F)c1`?
GAA850 FXN act: -4; NR2E3 ag-1: -4; T cell HTS: 296; Myeloid diff MLP: inconclusive; NR2E3 ag-2: -26

How did Cc1ccc(/C(=N/Nc2ncnc3ccccc23)C(=O)O)cc1 do in these assays?
GAA850 FXN act: 4; NR2E3 ag-1: -1; T cell HTS: inactive; Myeloid diff MLP: inactive; NR2E3 ag-2: -128

How did CC(=O)Nc1ccc(S(=O)(=O)Nc2nc3cc4c(cc3nc2Cl)OCCO4)cc1 do in these assays?
GAA850 FXN act: -1; NR2E3 ag-1: 19; T cell HTS: 429; Myeloid diff MLP: inactive; NR2E3 ag-2: -23

Results for O=C(CN1C(=O)NC2(CCc3ccccc32)C1=O)NCc1cccc(C(F)(F)F)c1 (configuration not stated) ?
GAA850 FXN act: 0; T cell HTS: 565; Myeloid diff MLP: inactive; NR2E3 ag-2: 13

What do the screens show for `COc1ccccc1CNc1nc(-c2ccccc2CO)c2sccc2n1`?
GAA850 FXN act: 2; Myeloid diff MLP: inactive; NR2E3 ag-2: -28

What do the screens show for `Cc1ccccc1-n1nnnc1SCC(=O)c1c(N)n(C2CC2)c(=O)[nH]c1=O`?
GAA850 FXN act: 0; Myeloid diff MLP: inactive; NR2E3 ag-2: 5

Results for CN1OC[C@@H]2CN(C(=S)NCCc3ccccc3)[C@H](c3ccc(-n4ccnc4)cc3)C[C@@H]21 ?
Myeloid diff MLP: inactive; NR2E3 ag-2: -23

Results for N#CC(=C(O)CN1CCN(c2ccccc2F)CC1)c1nc(-c2ccccc2)cs1 ?
GAA850 FXN act: -1; Myeloid diff MLP: inactive; NR2E3 ag-2: 57; NR2E3 ag conf: 37; GAL4-VP16 luc: 43

How did Cn1nc(C(C)(C)C)cc1C(=O)NCc1ccc2c(c1)OCO2 do in these assays?
GAA850 FXN act: -3; NR2E3 ag-1: -4; T cell HTS: 308; Myeloid diff MLP: inconclusive; NR2E3 ag-2: 105*; NR2E3 ag conf: 95*; GAL4-VP16 luc: 79*

What do the screens show for `COc1ccccc1C1(CCNC(C)c2cccs2)CCOC(C(C)C)C1` (configuration not stated)?
GAA850 FXN act: -8; NR2E3 ag-1: 2; T cell HTS: 734; Myeloid diff MLP: inactive; NR2E3 ag-2: -60

What do the screens show for `O=C1c2cccc3cccc(c23)C(=O)N1CC1CCN(CC(O)COc2ccc3ccccc3c2)CC1` (configuration not stated)?
GAA850 FXN act: -4; NR2E3 ag-1: -8; T cell HTS: inactive; Myeloid diff MLP: inactive; NR2E3 ag-2: 51; NR2E3 ag conf: 17; GAL4-VP16 luc: 18

What do the screens show for `Cc1cc(F)ccc1-c1cc(C(=O)NCc2cc(C(F)(F)F)cc(C(F)(F)F)c2)[nH]n1`?
GAA850 FXN act: 1; Myeloid diff MLP: inactive; NR2E3 ag-2: -37

What do the screens show for `Cc1nnc(N/N=C/c2ccc(Br)cc2)n1N`?
GAA850 FXN act: -1; NR2E3 ag-1: 1; T cell HTS: 331; Myeloid diff MLP: inactive; NR2E3 ag-2: 57; NR2E3 ag conf: -7; GAL4-VP16 luc: 6

Results for CN(Cc1ccc(OC(F)F)cc1)C(=O)c1cccc(S(=O)(=O)N2CCN(Cc3ccccc3)CC2)c1 ?
GAA850 FXN act: -6; Myeloid diff MLP: inactive; NR2E3 ag-2: 91*; NR2E3 ag conf: 92*; GAL4-VP16 luc: 76*

How did Cc1ccc(NC(=O)C(C)c2cccc(C(=O)c3ccccc3)c2)cc1O (configuration not stated) do in these assays?
GAA850 FXN act: -2; NR2E3 ag-1: 1; T cell HTS: 255; Myeloid diff MLP: inactive; NR2E3 ag-2: 65; NR2E3 ag conf: 95*; GAL4-VP16 luc: 80*

What do the screens show for `NC(=O)c1ccccc1NC(=O)c1ccccc1Cl`?
GAA850 FXN act: 2; NR2E3 ag-1: 0; T cell HTS: 18; Myeloid diff MLP: inactive; NR2E3 ag-2: -6

Results for COCCCNC(=S)N1CCN(c2nc(-c3ccc(Cl)cc3)cs2)CC1 ?
GAA850 FXN act: -2; Myeloid diff MLP: inactive; NR2E3 ag-2: 65; NR2E3 ag conf: 73*; GAL4-VP16 luc: 53

What do the screens show for `CCN1/C(=C/c2sc(-c3ccccc3C)c[n+]2C)Sc2ccccc21`?
GAA850 FXN act: -11; NR2E3 ag-2: 90*; NR2E3 ag conf: 99*; GAL4-VP16 luc: 85*
